Experimental data: ChEMBL document CHEMBL3526127, “Absorption, elimination, and metabolism of CS-1036, a novel α-amylase inhibitor in rats and monkeys, and the relationship between gastrointestinal distribution and suppression of glucose absorption” (Drug Metab Dispos, 2013)

Columns and labels:
[1] = Drug metabolism in rat liver S9 fractions at 0.42 uCi/ml assessed as metabolite formation in presence of NADPH after 1 hr at 37 degC by LC-MS/MS method; format: ADME, subcellular, Liver S9 fraction; conditions: s9, 1 h
[2] = Drug excretion in F344 rat feces at 1 mg/kg, iv administered as single dose after 0 to 168 hrs by scintillation counting method; format: ADME, organism-based; parameters: dose 1 mg/kg, route intravenous; conditions: in vivo
Outline: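 Fasted F344 rats (152–156 g iv via tail vein; 154–159 g oral; n = 4) received [14C]-labelled drug at 1 mg/kg (41.9 µCi/kg). Animals were kept in metabolic cages; urine and feces were collected to 168 h, and expired CO2 was trapped in 2-aminoethanol/2-methoxyethanol (1:1) to 48 h. Samples were counted by liquid scintillation (feces homogenized). Results are % of dose, mean ± S.D.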

[3] = Drug excretion in cynomolgus monkey urine at 3 mg/kg, po administered as single dose after 48 hrs by scintillation counting method; conditions: in vivo
[4] = Drug metabolism in po dosed monkey urine assessed as 1,4-dideoxy-1,4-imino-D-arabinitol formation by LC-MS/MS method; conditions: cynomolgus monkey, in vivo
[5] = Drug metabolism in F344 rat urine assessed as 1,4-dideoxy-1,4-imino-D-arabinitol formation by LC-MS/MS method; format: ADME, tissue-based
[6] = Drug metabolism in po dosed F344 rat urine assessed as 1,4-dideoxy-1,4-imino-D-arabinitol formation by LC-MS/MS method; format: ADME, organism-based; conditions: in vivo
Rattus norvegicus [7] = assay: Total drug excretion in F344 rat at 1 mg/kg, iv administered as single dose after 0 to 168 hrs by scintillation counting method; format: ADME, organism-based; parameters: dose 1 mg/kg, route intravenous; conditions: in vivo
Outline: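 Fasted F344 rats (n = 4) received [14C]-labelled drug at 1 mg/kg (41.9 µCi/kg), iv via tail vein or oral. They were housed in metabolic cages. Urine and feces were collected to 168 h, and expired CO2 was trapped in 2-aminoethanol/2-methoxyethanol to 48 h. Radioactivity was counted by liquid scintillation, feces after homogenization. Results are % of dose.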

[8] = AUClast in cynomolgus monkey at 10 mg/kg, iv administered as single dose by LC-MS/MS method; format: ADME, organism-based, Macaca fascicularis; parameters: time 0 - last, dose 10 mg/kg, route intravenous; conditions: plasma
Outline: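 Fasted male F344 rats (146–185 g) or male cynomolgus monkeys (3.48–4.29 kg), n = 4 per dose, given single iv or oral dose of 0.3, 1.0, 3.0 or 10.0 mg/kg; monkeys dosed with 2-week washouts. Blood sampled to 48 h; plasma stored frozen. LC-MS/MS with deuterated internal standard. Noncompartmental analysis: AUClast by trapezoidal rule; AUC0–inf = AUClast + Ctz/terminal rate constant; mean ± S.D.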

[9] = Half life in F344 rat at 10 mg/kg, po administered as single dose by LC-MS/MS method; format: ADME, organism-based; parameters: dose 10 mg/kg, route oral; conditions: in vivo
[10] = Clearance in cynomolgus monkey at 3 mg/kg, iv administered as single dose by LC-MS/MS method; format: ADME, organism-based, Macaca fascicularis; parameters: dose 3 mg/kg, route intravenous; conditions: in vivo
Outline: (§1)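 Fasted male F344 rats (146–185 g) and male cynomolgus monkeys (3.48–4.29 kg), n = 4 each, received a single iv dose; monkeys had 2-week washouts between doses. Blood was sampled up to 48 h and plasma stored at […]. Plasma parent was quantified by LC-MS/MS with a deuterated internal standard. CL = dose/AUC0–inf by noncompartmental analysis; mean ± S.D.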

[11] = Tmax in F344 rat at 1 mg/kg, po administered as single dose by LC-MS/MS method; format: ADME, organism-based; parameters: dose 1 mg/kg, route oral; conditions: in vivo
Outline: (§2)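 Male F344 rats (146–185 g) and male cynomolgus monkeys (3.48–4.29 kg), n = 4 each, fasted overnight, received single iv or oral doses of 0.3, 1.0, 3.0 or 10.0 mg/kg. Monkeys had 2-week washouts between doses. Plasma was sampled to 48 h and assayed by LC-MS/MS with deuterated internal standard. Noncompartmental analysis: tmax observed; t1/2 by regression on ≥3 terminal log points; Vss = dose·AUMC/(AUC0–inf)²; Foral = oral/iv AUC0–inf at the same dose.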

[12] = Volume of distribution at steady state in F344 rat at 1 mg/kg, iv administered as single dose by LC-MS/MS method; format: ADME, organism-based; parameters: dose 1 mg/kg, route intravenous; conditions: in vivo, read-out: Vdss; outline: as §2
[13] = Half life in cynomolgus monkey at 1 mg/kg, po administered as single dose by LC-MS/MS method; format: ADME, organism-based, Macaca fascicularis; parameters: dose 1 mg/kg, route oral; conditions: in vivo; outline: as §2
Alpha amylase = biological target: T1, Alpha amylase (Homo sapiens, UniProt P0DUB6); assay: Inhibition of pancreatic alpha amylase (unknown origin)
T1 sequence (P0DUB6 whole entry): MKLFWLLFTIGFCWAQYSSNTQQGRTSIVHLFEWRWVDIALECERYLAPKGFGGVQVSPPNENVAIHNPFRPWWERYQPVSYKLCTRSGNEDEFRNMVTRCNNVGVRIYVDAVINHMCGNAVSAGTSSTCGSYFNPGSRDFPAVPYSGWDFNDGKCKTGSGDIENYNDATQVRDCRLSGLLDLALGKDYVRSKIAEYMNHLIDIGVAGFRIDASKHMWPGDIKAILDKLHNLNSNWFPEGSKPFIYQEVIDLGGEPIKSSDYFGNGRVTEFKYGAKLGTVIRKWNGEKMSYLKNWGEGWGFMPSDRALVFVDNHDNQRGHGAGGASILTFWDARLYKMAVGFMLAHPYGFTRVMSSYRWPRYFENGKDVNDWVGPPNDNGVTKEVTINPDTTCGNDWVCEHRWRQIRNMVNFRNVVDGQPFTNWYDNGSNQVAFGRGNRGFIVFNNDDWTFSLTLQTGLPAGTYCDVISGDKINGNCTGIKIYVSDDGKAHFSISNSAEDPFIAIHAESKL

[14] = Clearance in cynomolgus monkey at 10 mg/kg, iv administered as single dose by LC-MS/MS method; format: ADME, organism-based, Macaca fascicularis; parameters: dose 10 mg/kg, route intravenous; conditions: in vivo; outline: as §1
[15] = Volume of distribution at steady state in cynomolgus monkey at 10 mg/kg, iv administered as single dose by LC-MS/MS method; format: ADME, organism-based, Macaca fascicularis; parameters: dose 10 mg/kg, route intravenous; conditions: in vivo, read-out: Vdss; outline: as §2
[16] = Clearance in cynomolgus monkey at 0.3 mg/kg, iv administered as single dose by LC-MS/MS method; format: ADME, organism-based, Macaca fascicularis; parameters: dose 0.3 mg/kg, route intravenous; conditions: in vivo; outline: as §1
Rattus norvegicus [17] = assay: Reduction in plasma glucose in starch loaded po dosed ZDF rat; format: functional
Outline: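 Male ZDF rats were acclimatized to 10 weeks of age and fasted overnight (n = 8 per group). They were given oral compound (0–0.1 mg/kg) in starch suspension (2 g/kg); a nonstarch control received water at 10 ml/kg. Plasma glucose was measured at −15 min (taken as baseline) and at 0.5, 1, 2 and 4 h with an automatic analyzer. ΔAUC of glucose change was calculated by the trapezoidal rule. ED50 came from a sigmoid Emax model bounded by the starch and nonstarch controls, and groups were compared by Dunnett test.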

[18] = Volume of distribution at steady state in cynomolgus monkey at 0.3 mg/kg, iv administered as single dose by LC-MS/MS method; format: ADME, organism-based, Macaca fascicularis; parameters: dose 0.3 mg/kg, route intravenous; conditions: in vivo, read-out: Vdss; outline: as §2

Row | Drug metabolism [1] | Drug excretion [2] [%] | Drug excretion [3] [%] | Drug metabolism [4] | Drug metabolism [5] | Drug metabolism [6] | Drug excretion (Rattus norvegicus [7]) [%] | AUC(0-t) [8] [ng·h/mL] | half-life [9] [h] | clearance [10] [mL/min/kg] | Tmax [11] [h] | Vd [12] [L/kg] | half-life [13] [h] | IC50 (Alpha amylase) [nM] | clearance [14] [mL/min/kg] | Vd [15] [L/kg] | clearance [16] [mL/min/kg] | Vd [18] [L/kg] | SMILES | ED50 (Rattus norvegicus [17]) [mg/kg] | inhibition (Rattus norvegicus [17])
1 | metabolite_not_detected | 17.82 | 2.9 | metabolite_detected | metabolite_detected | metabolite_detected | 95.85 | – | – | – | – | – | – | – | – | – | – | – | C[C@H]1O[C@@H](O[C@H]2[C@H](O)[C@@H](O)[C@@H](O[14C@H]3[14C@H](O)[14CH2]N[14C@@H]3[14CH2]O)O[C@@H]2CO)[C@H](O)[C@@H](O)[C@@H]1O | – | –
2 | – | – | – | – | – | – | – | 74300 | 18.3 | 2.75 | 0.417 | 0.237 | 1.29 | 450 | 2.25 | 0.217 | 2.55 | 0.233 | C[C@H]1O[C@@H](O[C@H]2[C@H](O)[C@@H](O)[C@@H](O[C@H]3[C@H](O)CN[C@@H]3CO)O[C@@H]2CO)[C@H](O)[C@@H](O)[C@@H]1O | 0.015 | Dose-dependent effect
